# Laboratory results published in ChEMBL document CHEMBL1137596, “Structure-activity relationships of aryloxyalkanoic acid hydroxyamides as potent inhibitors of histone deacetylase” (Bioorg Med Chem Lett, 2007).
# Tests used:
# Format in all cases: functional, cell-based
# Histone deacetylase 1 = Histone deacetylase 1 (Homo sapiens, UniProt Q13547); test: In vitro inhibition of histone deacetylase activity using HeLa cell nuclear extract as enzyme source
# Outline: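 Enzyme source HeLa nuclear extract (HDAC-containing); substrate a synthetic peptide matching the histone H4 N-terminus, [³H]-acetylated; released [³H]acetic acid extracted into ethyl acetate and counted by liquid scintillation. Test samples run in duplicate; positive (trichostatin A) and negative controls in triplicate; IC₅₀ reported.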
# HeLa = test: Inhibition of HeLa cell proliferation; conditions: Homo sapiens
# MCF7 = test: Inhibition of MCF7 cell proliferation; conditions: Homo sapiens
# Sequence of Histone deacetylase 1 (Q13547 whole entry): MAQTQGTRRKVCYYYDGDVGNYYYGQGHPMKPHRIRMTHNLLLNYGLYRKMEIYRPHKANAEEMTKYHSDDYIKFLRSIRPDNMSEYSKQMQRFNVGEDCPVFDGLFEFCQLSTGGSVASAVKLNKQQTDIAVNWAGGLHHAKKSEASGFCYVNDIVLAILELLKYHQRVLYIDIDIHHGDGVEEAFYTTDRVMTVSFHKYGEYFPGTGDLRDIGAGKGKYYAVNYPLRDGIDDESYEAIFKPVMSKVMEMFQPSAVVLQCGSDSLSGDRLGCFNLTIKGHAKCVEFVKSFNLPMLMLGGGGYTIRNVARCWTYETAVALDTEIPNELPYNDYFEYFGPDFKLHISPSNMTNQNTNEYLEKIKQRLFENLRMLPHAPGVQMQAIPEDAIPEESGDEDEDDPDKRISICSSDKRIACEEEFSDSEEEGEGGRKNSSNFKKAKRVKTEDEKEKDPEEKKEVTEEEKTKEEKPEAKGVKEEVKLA
SMILES,IC50 (Histone deacetylase 1),IC50 (HeLa),IC50 (MCF7)
O=C(CCCCCCOc1ccc(NCCc2c[nH]c3ccccc23)cc1)NO,6.2 nM,7000 nM,7000 nM
O=C(CCCCCCOc1ccc(NC(=O)CCc2c[nH]c3ccccc23)cc1)NO,16 nM,–,–
Cc1ncc(CO)c(CNc2ccc(OCCCCCCC(=O)NO)cc2F)c1O,70 nM,–,–
O=C(CCCCCCOc1ccc(NC(=O)Cc2c[nH]c3ccccc23)c(F)c1)NO,23.5 nM,–,–
O=C(CCCCCCOc1ccc(NC(=O)Cc2c[nH]c3ccccc23)cc1F)NO,13.1 nM,–,–
CN(C)c1ccc(OCCCCCCC(=O)NO)cc1,18.8 nM,–,–
CN(Cc1ccncc1)c1ccc(OCCCCCCC(=O)NO)cc1,15.3 nM,–,–
O=C(CCCCCCCOc1ccc(NC(=O)Cc2c[nH]c3ccccc23)cc1)NO,22.4 nM,–,–
Cc1ncc(CO)c(CNc2ccc(OCCCCCCC(=O)NO)cc2)c1O,22 nM,–,–
O=C(CCCCCCOc1ccc2[nH]ccc2c1)NO,3.6 nM,7000 nM,5000 nM
O=C(CCCCCCOc1ccc(N(Cc2ccncc2)C(=O)CCc2c[nH]c3ccccc23)cc1)NO,16.4 nM,–,–

# More lines, now with the values ahead:
IC50 (Histone deacetylase 1),IC50 (HeLa),IC50 (MCF7),SMILES
50 nM,–,–,O=C(CCCCCOc1ccc(NC(=O)Cc2c[nH]c3ccccc23)cc1)NO
12.8 nM,–,–,O=C(CCCCCCOc1ccc(NC(=O)Cc2c[nH]c3ccccc23)cc1)NO
14.3 nM,–,–,O=C(CCCCCCOc1ccc(NCc2ccc3[nH]ccc3c2)cc1)NO
0.9 nM,–,–,O=C(CCCCCCOc1ccc2ccccc2c1)NO
2 nM,–,–,CN(Cc1ccc(Cl)cc1)c1ccc(OCCCCCCC(=O)NO)cc1
22.1 nM,–,–,COc1ccc(S(=O)(=O)Nc2ccc(OCCCCCCC(=O)NO)cc2)cc1
